≈ marks a conversion by molar mass, not a printed value. Calls of active or inactive are those of the source. The calls are words filed in the database; no cut-off is given here.
What was measured:
Homo sapiens = species: Homo sapiens; assay: Inhibition of TEL-fused cKIT L567P mutant (unknown origin) expressed in mouse BA/F3 cells assessed as cell growth inhibition after 72 hrs by cell titer-glo assay; format: cell-based
How it was run: (§1)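 Cells seeded at 3000 per well and exposed to serial compound dilutions for 72 h. Viability read by CellTiter-Glo luminescence and normalised to DMSO controls; mean of three independent measurements. BaF3 lines kept IL-3-free in RPMI 1640/10% FBS after retroviral transduction and puromycin selection. GIST lines grown in DMEM/10% FBS.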

[1] = tested on: Mast/stem cell growth factor receptor Kit (Homo sapiens), P10721 [V654A]; assay: Inhibition of TEL-fused cKIT V654A mutant (unknown origin) expressed in mouse BA/F3 cells assessed as cell growth inhibition after 72 hrs by cell titer-glo assay; format: cell-based; how it was run: as §1
[2] = tested on: Mast/stem cell growth factor receptor Kit (Homo sapiens), P10721 [N822K]; assay: Inhibition of TEL-fused cKIT N822K mutant (unknown origin) expressed in mouse BA/F3 cells assessed as cell growth inhibition after 72 hrs by cell titer-glo assay; format: cell-based; how it was run: as §1
[3] = target: T1, Mast/stem cell growth factor receptor Kit (Homo sapiens, UniProt P10721); assay: Ratio of Imatinib IC50 to compound IC50 for wild type cKIT in human GIST-T1 cells; format: cell-based
[4] = target: Cyclin-dependent kinase-like 3 (Homo sapiens) (UniProt Q8IVW4); assay: Inhibition of partial length human CDKL3 expressed in bacterial expression system assessed as activity remaining at 1 uM by kinome scan assay
[5] = target: Vascular endothelial growth factor receptor 3 (Homo sapiens) (UniProt P35916); assay: Inhibition of partial length human FLT4 expressed in bacterial expression system assessed as activity remaining at 1 uM by kinome scan assay
[6] = target: Proto-oncogene tyrosine-protein kinase receptor Ret (Homo sapiens) (UniProt P07949); assay: Inhibition of partial length human RET expressed in bacterial expression system assessed as activity remaining at 1 uM by kinome scan assay
[7] = target: Vascular endothelial growth factor receptor 3 (Homo sapiens) (UniProt P35916); assay: Inhibition of TEL-fused partial length human FLT4 expressed in mouse BA/F3 cells after 72 hrs by cell titer-glo assay; format: cell-based; how it was run: as §1
[8] = target: T1, Mast/stem cell growth factor receptor Kit; assay: Inhibition of wild type cKIT autophosphorylation at Y823 in human GIST-T1 cells at 100 nM after 1 hr by Western blot analysis; format: cell-based
How it was run: (§2)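 GIST-T1 or GIST-5R cells in DMEM with 10% FBS were treated with serially diluted compound for 1 h. Cells were then lysed and analysed by western blotting.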

[9] = target: T1, Mast/stem cell growth factor receptor Kit; assay: Inhibition of wild type cKIT in human GIST-T1 cells assessed as downregulation of AKT phosphorylation at S473 after 1 hr by Western blot analysis; format: cell-based
How it was run: (§3)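 GIST-T1 cells in DMEM with 10% FBS were exposed to serially diluted compound for 1 h, then lysed. Lysates were analysed by western blot with phospho-specific antibodies against AKT (Ser473), ERK1/2 (Thr202/Tyr204) and S6 ribosomal protein (Ser235/236), each alongside its total protein.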

[10] = target: T1, Mast/stem cell growth factor receptor Kit; assay: Inhibition of wild type cKIT in human GIST-T1 cells assessed as downregulation of ERK phosphorylation at T202//204 after 1 hr by Western blot analysis; format: cell-based; how it was run: as §3
[11] = target: T2, Mast/stem cell growth factor receptor Kit (Homo sapiens, UniProt P10721, T670I); assay: Inhibition of cKIT T670I mutant autophosphorylation at Y719 in human GIST-5R cells at 0.1 to 3 uM after 1 hr by Western blot analysis; format: cell-based; how it was run: as §2
[12] = target: T2, Mast/stem cell growth factor receptor Kit; assay: Inhibition of cKIT T670I mutant autophosphorylation at Y823 in human GIST-5R cells at 0.1 to 3 uM after 1 hr by Western blot analysis; format: cell-based; how it was run: as §2
[13] = target: T2, Mast/stem cell growth factor receptor Kit; assay: Inhibition of cKIT T670I mutant in human GIST-5R cells assessed as downregulation of S6 phosphorylation at S235/236 after 1 hr by Western blot analysis; format: cell-based; how it was run: as §2
[14] = MRT (0 to infinity) in Sprague-Dawley rat at 1 mg/kg, iv measured up to 8 hrs post dosing; format: ADME, organism-based; details: in vivo
How it was run: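 Male Sprague-Dawley rats, 8 weeks old, fasted overnight, dosed at 1 mg/kg iv from a 1 mg/mL stock in 5% DMSO/40% PEG400/55% saline. About 0.2 mL jugular blood taken into heparin at 1 min to 8 h. Plasma held at -80 °C until analysis. n = 3, mean reported.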

[15] = Solubility of the compound in PBS buffer at pH 7.4; format: physicochemical
How it was run: (§4)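 Solubility measured in PBS pH 7.4 and in pure water, reported as µg/mL.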

[16] = Solubility of the compound in pure water; format: physicochemical; how it was run: as §4
BaF3 = assay: Antitumor activity against TEL-fused cKIT T670I mutant expressing mouse BA/F3 cells allografted in nu/nu mouse assessed as tumor growth inhibition at 50 mg/kg/day, ip administered daily for 10 days; format: functional; details: 240 h, read-out: TGI
How it was run: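 Female nu/nu mice, 5 weeks old at purchase, given 1 million BaF3-TEL-cKIT-T670I cells in PBS/Matrigel 1:1 subcutaneously on the right flank. At tumour volume 200–400 mm3, randomised into groups of 7 and dosed IP daily for 10 days (25, 50, 100 mg/kg/d or vehicle: 0.5% methylcellulose/0.4% Tween80 in water). Tumour volume (W2×L/2) and body weight recorded daily.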

[17] = tested on: Mast/stem cell growth factor receptor Kit (Homo sapiens), P10721 [T670I]; assay: Inhibition of partial length human cKIT T670I mutant expressed in bacterial expression system assessed as activity remaining at 1 uM by kinome scan assay
Sequence of Mast/stem cell growth factor receptor Kit (Homo sapiens), P10721 [T670I] (P10721 whole entry T670I): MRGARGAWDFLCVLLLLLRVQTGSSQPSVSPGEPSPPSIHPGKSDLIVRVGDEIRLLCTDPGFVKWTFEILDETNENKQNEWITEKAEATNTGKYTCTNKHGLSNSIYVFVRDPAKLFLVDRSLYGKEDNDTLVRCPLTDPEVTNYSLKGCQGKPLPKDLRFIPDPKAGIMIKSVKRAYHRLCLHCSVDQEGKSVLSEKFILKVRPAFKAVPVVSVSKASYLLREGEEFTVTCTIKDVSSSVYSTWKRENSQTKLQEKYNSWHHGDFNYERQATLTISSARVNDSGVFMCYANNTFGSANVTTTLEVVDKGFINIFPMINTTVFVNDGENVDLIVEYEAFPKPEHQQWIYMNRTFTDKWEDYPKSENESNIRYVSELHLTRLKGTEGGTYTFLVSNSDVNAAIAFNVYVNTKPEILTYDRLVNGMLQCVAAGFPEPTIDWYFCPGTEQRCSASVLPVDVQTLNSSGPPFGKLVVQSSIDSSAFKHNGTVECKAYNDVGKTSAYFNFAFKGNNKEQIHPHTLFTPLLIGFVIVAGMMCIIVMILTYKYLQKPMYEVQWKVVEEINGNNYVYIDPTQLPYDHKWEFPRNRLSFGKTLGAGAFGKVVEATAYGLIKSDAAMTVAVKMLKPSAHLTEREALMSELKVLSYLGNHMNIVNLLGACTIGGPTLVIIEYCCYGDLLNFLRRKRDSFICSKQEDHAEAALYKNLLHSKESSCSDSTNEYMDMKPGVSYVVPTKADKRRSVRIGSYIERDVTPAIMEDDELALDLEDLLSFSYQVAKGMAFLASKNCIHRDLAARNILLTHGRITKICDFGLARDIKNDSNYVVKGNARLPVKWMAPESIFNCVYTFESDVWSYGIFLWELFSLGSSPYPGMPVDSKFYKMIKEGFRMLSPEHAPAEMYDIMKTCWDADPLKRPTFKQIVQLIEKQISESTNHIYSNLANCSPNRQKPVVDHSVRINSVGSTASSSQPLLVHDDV

T1 sequence (P10721 whole entry): as the sequence (P10721 whole entry T670I) above, with I670T counted along it
T2 sequence (P10721 26-976 T670I limits assumed): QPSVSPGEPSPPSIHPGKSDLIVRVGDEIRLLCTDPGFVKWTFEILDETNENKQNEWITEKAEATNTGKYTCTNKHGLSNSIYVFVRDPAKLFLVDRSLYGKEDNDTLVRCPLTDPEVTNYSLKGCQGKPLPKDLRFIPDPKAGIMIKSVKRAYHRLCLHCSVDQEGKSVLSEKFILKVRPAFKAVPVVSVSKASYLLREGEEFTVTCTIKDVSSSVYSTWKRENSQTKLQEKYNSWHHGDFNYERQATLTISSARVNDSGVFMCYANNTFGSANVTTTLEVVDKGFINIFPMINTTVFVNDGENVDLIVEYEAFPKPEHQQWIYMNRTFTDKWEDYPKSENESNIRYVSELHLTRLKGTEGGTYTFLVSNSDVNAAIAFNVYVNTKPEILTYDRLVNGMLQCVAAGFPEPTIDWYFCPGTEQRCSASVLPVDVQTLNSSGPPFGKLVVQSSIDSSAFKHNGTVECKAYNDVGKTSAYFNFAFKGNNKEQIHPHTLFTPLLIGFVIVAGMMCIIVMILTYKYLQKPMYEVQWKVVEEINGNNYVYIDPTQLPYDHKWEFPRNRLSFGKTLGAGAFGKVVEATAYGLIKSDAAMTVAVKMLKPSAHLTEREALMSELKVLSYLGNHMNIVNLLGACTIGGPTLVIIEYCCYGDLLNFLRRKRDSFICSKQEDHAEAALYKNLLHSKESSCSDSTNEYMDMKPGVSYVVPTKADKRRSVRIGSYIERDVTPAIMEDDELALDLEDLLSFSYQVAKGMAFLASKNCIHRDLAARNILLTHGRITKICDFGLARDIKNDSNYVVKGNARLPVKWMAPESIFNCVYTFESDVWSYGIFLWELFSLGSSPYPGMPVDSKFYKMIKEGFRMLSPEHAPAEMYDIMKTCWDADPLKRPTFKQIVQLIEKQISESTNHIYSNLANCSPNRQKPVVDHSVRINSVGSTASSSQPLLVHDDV
Sequence of Vascular endothelial growth factor receptor 3 (Homo sapiens) (P35916 whole entry, the tested form may be a part): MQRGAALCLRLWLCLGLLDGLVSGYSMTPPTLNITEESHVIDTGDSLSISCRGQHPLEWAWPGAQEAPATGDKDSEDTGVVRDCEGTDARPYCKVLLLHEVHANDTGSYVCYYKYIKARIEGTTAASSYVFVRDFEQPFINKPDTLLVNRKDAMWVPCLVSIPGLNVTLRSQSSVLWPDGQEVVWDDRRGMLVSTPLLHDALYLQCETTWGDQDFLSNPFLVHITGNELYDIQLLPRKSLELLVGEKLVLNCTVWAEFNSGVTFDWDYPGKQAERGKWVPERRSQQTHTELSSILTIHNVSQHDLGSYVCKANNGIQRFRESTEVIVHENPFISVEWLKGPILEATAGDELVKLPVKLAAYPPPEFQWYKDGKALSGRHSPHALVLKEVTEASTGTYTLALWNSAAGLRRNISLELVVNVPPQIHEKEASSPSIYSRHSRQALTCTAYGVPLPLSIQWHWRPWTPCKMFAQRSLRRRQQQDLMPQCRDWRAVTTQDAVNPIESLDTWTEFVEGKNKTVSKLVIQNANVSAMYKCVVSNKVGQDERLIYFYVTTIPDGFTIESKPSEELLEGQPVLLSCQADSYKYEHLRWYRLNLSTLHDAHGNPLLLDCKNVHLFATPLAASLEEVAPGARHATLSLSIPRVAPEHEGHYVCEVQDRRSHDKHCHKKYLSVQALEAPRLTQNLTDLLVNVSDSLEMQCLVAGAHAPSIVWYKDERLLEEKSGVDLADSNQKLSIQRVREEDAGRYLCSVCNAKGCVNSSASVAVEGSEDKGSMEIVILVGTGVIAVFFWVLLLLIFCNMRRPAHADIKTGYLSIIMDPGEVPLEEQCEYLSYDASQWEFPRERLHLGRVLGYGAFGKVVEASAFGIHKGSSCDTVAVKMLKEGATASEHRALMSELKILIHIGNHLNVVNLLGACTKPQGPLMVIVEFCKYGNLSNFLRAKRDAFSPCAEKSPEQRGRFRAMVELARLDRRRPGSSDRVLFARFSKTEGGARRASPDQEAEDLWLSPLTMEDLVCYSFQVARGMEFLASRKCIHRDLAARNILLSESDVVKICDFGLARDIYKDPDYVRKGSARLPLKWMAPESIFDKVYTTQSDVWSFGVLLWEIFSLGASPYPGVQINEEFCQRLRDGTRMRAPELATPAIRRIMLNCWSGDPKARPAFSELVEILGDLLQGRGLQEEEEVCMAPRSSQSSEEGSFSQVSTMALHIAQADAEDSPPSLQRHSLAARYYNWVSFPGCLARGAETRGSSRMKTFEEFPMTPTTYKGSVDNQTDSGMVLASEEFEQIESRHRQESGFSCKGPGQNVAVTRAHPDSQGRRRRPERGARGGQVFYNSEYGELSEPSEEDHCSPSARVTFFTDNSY
Sequence of Mast/stem cell growth factor receptor Kit (Homo sapiens), P10721 [N822K] (P10721 whole entry N822K, the tested form may be a part): as the sequence (P10721 whole entry T670I) above, with I670T, N822K counted along it
Sequence of Cyclin-dependent kinase-like 3 (Homo sapiens) (Q8IVW4 whole entry, looked up): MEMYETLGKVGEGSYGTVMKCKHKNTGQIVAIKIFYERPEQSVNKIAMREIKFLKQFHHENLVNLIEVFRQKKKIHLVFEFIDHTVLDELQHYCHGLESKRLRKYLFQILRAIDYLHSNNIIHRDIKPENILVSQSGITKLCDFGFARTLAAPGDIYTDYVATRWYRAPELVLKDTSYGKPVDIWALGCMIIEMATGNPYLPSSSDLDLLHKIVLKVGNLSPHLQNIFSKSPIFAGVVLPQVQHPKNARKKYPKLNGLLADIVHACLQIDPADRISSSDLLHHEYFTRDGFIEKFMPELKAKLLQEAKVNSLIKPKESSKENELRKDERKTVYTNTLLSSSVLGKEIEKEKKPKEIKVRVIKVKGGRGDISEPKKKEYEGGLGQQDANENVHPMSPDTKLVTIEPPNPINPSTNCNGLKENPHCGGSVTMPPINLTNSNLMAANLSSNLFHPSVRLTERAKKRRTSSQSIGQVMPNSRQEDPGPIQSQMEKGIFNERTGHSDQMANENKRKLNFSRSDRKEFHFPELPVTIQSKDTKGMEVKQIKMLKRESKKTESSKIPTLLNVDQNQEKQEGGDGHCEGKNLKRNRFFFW
Sequence of Proto-oncogene tyrosine-protein kinase receptor Ret (Homo sapiens) (P07949 whole entry, the tested form may be a part): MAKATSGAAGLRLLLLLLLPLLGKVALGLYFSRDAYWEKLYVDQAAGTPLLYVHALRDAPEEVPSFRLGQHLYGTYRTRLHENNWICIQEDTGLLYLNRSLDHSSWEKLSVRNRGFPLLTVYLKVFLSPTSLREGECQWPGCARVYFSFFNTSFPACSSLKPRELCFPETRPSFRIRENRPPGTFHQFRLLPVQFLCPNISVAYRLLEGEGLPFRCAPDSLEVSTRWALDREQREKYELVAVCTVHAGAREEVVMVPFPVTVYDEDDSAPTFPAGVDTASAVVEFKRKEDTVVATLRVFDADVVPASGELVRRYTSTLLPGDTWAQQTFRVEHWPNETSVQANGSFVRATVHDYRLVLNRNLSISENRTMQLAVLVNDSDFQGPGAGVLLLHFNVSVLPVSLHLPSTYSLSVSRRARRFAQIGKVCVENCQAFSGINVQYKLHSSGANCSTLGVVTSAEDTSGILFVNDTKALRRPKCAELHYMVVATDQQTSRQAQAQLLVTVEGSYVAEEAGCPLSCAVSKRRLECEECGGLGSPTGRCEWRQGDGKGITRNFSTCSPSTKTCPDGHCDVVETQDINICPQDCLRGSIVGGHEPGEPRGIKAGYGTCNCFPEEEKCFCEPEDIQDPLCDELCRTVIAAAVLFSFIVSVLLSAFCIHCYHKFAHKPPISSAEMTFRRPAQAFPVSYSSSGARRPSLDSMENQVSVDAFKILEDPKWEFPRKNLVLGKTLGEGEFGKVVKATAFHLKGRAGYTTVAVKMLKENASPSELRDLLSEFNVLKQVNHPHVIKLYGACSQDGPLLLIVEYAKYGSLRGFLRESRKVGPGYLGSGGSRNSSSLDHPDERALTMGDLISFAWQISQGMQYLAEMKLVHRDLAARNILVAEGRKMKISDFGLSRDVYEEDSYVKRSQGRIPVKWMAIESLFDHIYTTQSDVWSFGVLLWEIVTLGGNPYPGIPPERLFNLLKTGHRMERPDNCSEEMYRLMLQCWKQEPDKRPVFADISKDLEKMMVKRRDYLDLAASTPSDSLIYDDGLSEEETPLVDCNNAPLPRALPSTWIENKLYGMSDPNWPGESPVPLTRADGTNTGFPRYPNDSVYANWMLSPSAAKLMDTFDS

CCC(=O)NCC1CCN(c2ccc(NC(=O)Nc3cccc(Oc4ccnc5cc(OC)c(OC)cc45)c3)cc2C(F)(F)F)CC1
GI50 (Homo sapiens): 23 nM | GI50 [1]: 320 nM | GI50 [2]: 40 nM | Ratio IC50 [3]: 7 | Activity [4]: 0.3% | Activity [5]: 0% | Activity [6]: 0% | GI50 [7]: 240 nM | inhibition [8]: Active | EC50 [9]: < 100 nM | EC50 [10]: < 100 nM | EC50 [11]: < 100 nM | EC50 [12]: < 100 nM | EC50 [13]: < 100 nM | MRT inf [14]: 46.8 min | solubility [15]: 35 µM (≈ 22.8 µg/mL) | solubility [16]: 78 µM (≈ 50.8 µg/mL) | inhibition in vivo at 50 mg/kg/day (BaF3): 37.1% | Activity [17]: < 1%
